Assay results: ChEMBL document CHEMBL1128245, “Dual-acting thromboxane receptor antagonist/synthase inhibitors: synthesis and biological properties of [2-substituted-4-(3-pyridyl)-1,3-dioxan-5-yl] alkenoic acids” (J Med Chem, 1995)

Experiments:
[1] = species on record: Homo sapiens; assay: In vitro inhibition of U-46,619-induced aggregation of unwashed human platelets.; type: functional; conditions: for Kb: Homo sapiens, read-out: pA2 (converted)
How it was run: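 Citrated (3.2%) human venous blood spun at 200g for 10 min. Platelet-rich plasma aggregated with U46619 with or without several antagonist concentrations.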

[2] = biological target: T1, Thromboxane-A synthase (Homo sapiens, UniProt P24557); assay: In vitro Inhibition of thromboxane synthase from human blood platelet microsomes
T1 sequence (P24557 whole entry): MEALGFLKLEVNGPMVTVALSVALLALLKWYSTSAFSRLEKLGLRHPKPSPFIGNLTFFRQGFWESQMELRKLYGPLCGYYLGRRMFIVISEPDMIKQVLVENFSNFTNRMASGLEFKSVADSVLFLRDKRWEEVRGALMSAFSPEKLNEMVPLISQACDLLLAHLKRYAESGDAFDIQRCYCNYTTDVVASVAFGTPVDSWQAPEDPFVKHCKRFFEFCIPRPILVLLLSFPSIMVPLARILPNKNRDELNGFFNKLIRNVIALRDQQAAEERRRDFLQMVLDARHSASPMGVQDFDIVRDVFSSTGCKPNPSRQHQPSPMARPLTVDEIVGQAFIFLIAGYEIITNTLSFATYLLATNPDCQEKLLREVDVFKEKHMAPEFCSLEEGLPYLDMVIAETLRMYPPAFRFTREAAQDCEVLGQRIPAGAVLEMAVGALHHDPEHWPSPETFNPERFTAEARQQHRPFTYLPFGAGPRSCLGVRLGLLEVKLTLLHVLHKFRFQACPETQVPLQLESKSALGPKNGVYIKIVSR
How it was run: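 Human blood platelet microsomes incubated with [1-14C]arachidonic acid with or without inhibitor. Conversion to labeled thromboxane B2 quantified radiochromatographically. n = 2.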

[3] = biological target: T2, Prostacyclin synthase (Homo sapiens, UniProt Q16647); assay: In vitro inhibition of Prostaglandin I2 synthase in cultured human endothelial cells
T2 sequence (Q16647 whole entry): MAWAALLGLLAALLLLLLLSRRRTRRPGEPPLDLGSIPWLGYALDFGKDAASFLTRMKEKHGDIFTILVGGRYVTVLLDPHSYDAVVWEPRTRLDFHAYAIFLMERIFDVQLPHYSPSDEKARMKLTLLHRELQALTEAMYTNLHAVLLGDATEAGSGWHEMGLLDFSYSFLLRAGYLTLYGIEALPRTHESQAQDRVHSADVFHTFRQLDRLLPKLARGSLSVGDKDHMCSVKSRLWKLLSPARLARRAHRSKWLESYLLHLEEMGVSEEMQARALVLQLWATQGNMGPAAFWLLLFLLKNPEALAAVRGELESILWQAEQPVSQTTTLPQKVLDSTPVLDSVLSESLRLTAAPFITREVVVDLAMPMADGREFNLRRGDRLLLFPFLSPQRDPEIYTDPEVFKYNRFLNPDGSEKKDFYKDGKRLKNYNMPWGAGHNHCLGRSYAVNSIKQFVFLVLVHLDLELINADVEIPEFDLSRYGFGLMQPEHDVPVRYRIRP

CSc1ccccc1OC(C)(C)C1OCC(C/C=C\CCC(=O)O)C(c2cccnc2)O1 (configuration not stated)
Kb [1]: 89.1 nM
IC50 [2]: 36 nM
IC50 [3]: > 100000 nM

O=C(O)CC/C=C\CC1COC(c2ccc([N+](=O)[O-])cc2)OC1c1cccnc1 (configuration not stated)
Kb [1]: 933 nM
IC50 [2]: 39 nM
IC50 [3]: 13000 nM

O=C(O)CC/C=C\CC1COC(c2ccsc2)OC1c1cccnc1 (configuration not stated)
Kb [1]: 1580 nM
IC50 [2]: 500 nM

CC(C)(Oc1cccc(F)c1)C1OCC(C/C=C\CCC(=O)O)C(c2cccnc2)O1 (configuration not stated)
Kb [1]: 126 nM
IC50 [2]: 26 nM
IC50 [3]: 40000 nM

O=C(O)CC/C=C\CC1COC(c2ccco2)OC1c1cccnc1 (configuration not stated)
Kb [1]: 1260 nM
IC50 [2]: 164 nM

CC(C)(Oc1ccccc1O)C1OCC(C/C=C\CCC(=O)O)C(c2cccnc2)O1 (configuration not stated)
Kb [1]: 95.5 nM
IC50 [2]: 32 nM
IC50 [3]: > 100000 nM

CC(C)(Oc1ccc(F)cc1[N+](=O)[O-])C1OCC(C/C=C\CCC(=O)O)C(c2cccnc2)O1 (configuration not stated)
Kb [1]: 2.51 nM
IC50 [2]: 20 nM
IC50 [3]: 9000 nM

COC(=O)c1ccccc1OC(C)(C)C1OCC(C/C=C\CCC(=O)O)C(c2cccnc2)O1 (configuration not stated)
Kb [1]: 64.6 nM
IC50 [2]: 66 nM
IC50 [3]: 73000 nM

O=C(O)CC/C=C\CC1COC(c2ccc(C(F)(F)F)cc2)OC1c1cccnc1 (configuration not stated)
Kb [1]: 1780 nM
IC50 [2]: 44 nM

CC(C)(Oc1ccc(F)cc1C#N)C1OCC(C/C=C\CCC(=O)O)C(c2cccnc2)O1 (configuration not stated)
Kb [1]: 0.708 nM
IC50 [2]: 15 nM
IC50 [3]: 37000 nM

O=C(O)CCCC/C=C(\c1ccccc1)c1cccnc1 [(E)-ISBOGREL]
IC50 [3]: > 100000 nM

CC(C)(Oc1ccccc1)C1OCC(C/C=C\CCC(=O)O)C(c2cccnc2)O1 (configuration not stated)
Kb [1]: 75.9 nM
IC50 [2]: 52 nM
IC50 [3]: 75000 nM

COc1ccc(SC(C)(C)C2OCC(C/C=C\CCC(=O)O)C(c3cccnc3)O2)c([N+](=O)[O-])c1 (configuration not stated)
Kb [1]: 158 nM
IC50 [2]: 40 nM

COc1ccccc1OC(C)(C)C1OCC(C/C=C\CCC(=O)O)C(c2cccnc2)O1 (configuration not stated)
Kb [1]: 224 nM
IC50 [2]: 60 nM
IC50 [3]: 51000 nM

O=C(O)CC/C=C\CC1COC(c2ccc3ccccc3c2)OC1c1cccnc1 (configuration not stated)
Kb [1]: 1780 nM
IC50 [2]: 50 nM

CC(C)(Oc1ccc(Br)cc1)C1OCC(C/C=C\CCC(=O)O)C(c2cccnc2)O1 (stereo in doubt; 7q)
pA2 [1]: 6.48
IC50 [2]: 22 nM
IC50 [3]: 4000 nM

Cc1ccc(C#N)c(OC(C)(C)C2OCC(C/C=C\CCC(=O)O)C(c3cccnc3)O2)c1 (configuration not stated)
Kb [1]: 15.8 nM
IC50 [2]: 50 nM
IC50 [3]: > 100000 nM

CC(=O)c1ccc(OC(C)(C)C2OCC(C/C=C\CCC(=O)O)C(c3cccnc3)O2)c([N+](=O)[O-])c1 (configuration not stated)
Kb [1]: 1.51 nM
IC50 [2]: < 10 nM
IC50 [3]: 4000 nM

CC(C)(Oc1ccccc1Br)C1OCC(C/C=C\CCC(=O)O)C(c2cccnc2)O1 (configuration not stated)
Kb [1]: 63.1 nM
IC50 [2]: 29 nM
IC50 [3]: 7000 nM

Cc1ccc(OC(C)(C)C2OCC(C/C=C\CCC(=O)O)C(c3cccnc3)O2)c(C#N)c1 (stereo in doubt; 7ac)
pA2 [1]: 8.1
IC50 [2]: 50 nM
IC50 [3]: 47000 nM

COc1ccc(OC(C)(C)C2OCC(C/C=C\CCC(=O)O)C(c3cccnc3)O2)cc1 (configuration not stated)
Kb [1]: 302 nM
IC50 [2]: 41 nM
IC50 [3]: > 100000 nM

CC(C)(Sc1ccccc1)C1OCC(C/C=C\CCC(=O)O)C(c2cccnc2)O1 (configuration not stated)
Kb [1]: 200 nM
IC50 [2]: 40 nM

O=C(O)CC/C=C\CC1COC(c2ccccc2Cl)OC1c1cccnc1 (configuration not stated)
Kb [1]: 759 nM
IC50 [2]: 48 nM

CC(C)(Oc1ccc(S(C)(=O)=O)cc1)C1OCC(C/C=C\CCC(=O)O)C(c2cccnc2)O1 (configuration not stated)
Kb [1]: 91.2 nM
IC50 [2]: 34 nM
IC50 [3]: 8000 nM

O=C(O)CC/C=C\CC1COC(c2cccc3ccccc23)OC1c1cccnc1 (configuration not stated)
Kb [1]: 631 nM
IC50 [2]: 40 nM

Cc1ccc(OC(C)(C)C2OCC(C/C=C\CCC(=O)O)C(c3cccnc3)O2)c([N+](=O)[O-])c1 (stereo in doubt; 7w)
pA2 [1]: 8.34
IC50 [2]: 27 nM
IC50 [3]: 33000 nM

O=C(O)CC/C=C\C[C@@H]1CO[C@H](c2ccccc2Cl)O[C@@H]1c1ccccc1O
Kb [1]: 6.92 nM
IC50 [2]: > 100000 nM

CC(C)(Cc1ccccc1C#N)C1OCC(C/C=C\CCC(=O)O)C(c2cccnc2)O1 (configuration not stated)
Kb [1]: 27.5 nM
IC50 [2]: 37 nM
IC50 [3]: 14000 nM

O=C(O)CC/C=C\CC1COC(c2ccc(Cl)c(Cl)c2)OC1c1cccnc1 (configuration not stated)
Kb [1]: 776 nM
IC50 [2]: 42 nM
IC50 [3]: 9000 nM

CC(C)(Oc1ccc(C#N)cc1)C1OCC(C/C=C\CCC(=O)O)C(c2cccnc2)O1 (configuration not stated)
Kb [1]: 129 nM
IC50 [2]: 46 nM
IC50 [3]: 4000 nM

CC(C)(Oc1ccccc1S(C)(=O)=O)C1OCC(C/C=C\CCC(=O)O)C(c2cccnc2)O1 (configuration not stated)
Kb [1]: 589 nM
IC50 [2]: 45 nM
IC50 [3]: 2000 nM

CC(C)(Oc1ccccc1F)C1OCC(C/C=C\CCC(=O)O)C(c2cccnc2)O1 (configuration not stated)
Kb [1]: 166 nM
IC50 [2]: 45 nM
IC50 [3]: < 1000 nM

N#Cc1ccc(C2OCC(C/C=C\CCC(=O)O)C(c3cccnc3)O2)cc1 (configuration not stated)
Kb [1]: 1290 nM
IC50 [2]: 24 nM
IC50 [3]: > 100000 nM

CC(C)(Cc1ccccc1)C1OCC(C/C=C\CCC(=O)O)C(c2cccnc2)O1 (configuration not stated)
Kb [1]: 513 nM
IC50 [2]: 12 nM
IC50 [3]: 13000 nM

COc1ccc(OC(C)(C)C2OCC(C/C=C\CCC(=O)O)C(c3cccnc3)O2)c([N+](=O)[O-])c1 (configuration not stated)
Kb [1]: 6.17 nM
IC50 [2]: 37 nM
IC50 [3]: 23000 nM

CSc1ccc(OC(C)(C)C2OCC(C/C=C\CCC(=O)O)C(c3cccnc3)O2)c([N+](=O)[O-])c1 (configuration not stated)
Kb [1]: 4.47 nM
IC50 [2]: 22 nM
IC50 [3]: 5000 nM

O=C(O)CC/C=C\CC1COC(c2cccnc2)OC1c1cccnc1 (configuration not stated)
Kb [1]: 759 nM
IC50 [2]: 220 nM

CC(C)(Oc1ccccc1C#N)C1OCC(C/C=C\CCC(=O)O)C(c2cccnc2)O1 (configuration not stated)
Kb [1]: 13.2 nM
IC50 [2]: 45 nM
IC50 [3]: 3000 nM

Cc1ccc(OC(C)(C)C2OCC(C/C=C\CCC(=O)O)C(c3cccnc3)O2)c(C#N)c1 (stereo in doubt; 7af)
Kb [1]: 3.98 nM
IC50 [2]: 25 nM
IC50 [3]: 12000 nM

CC(C)(C)c1ccc(OC(C)(C)C2OCC(C/C=C\CCC(=O)O)C(c3cccnc3)O2)cc1 (configuration not stated)
Kb [1]: 1910 nM
IC50 [2]: 280 nM

O=C(O)CC/C=C\CC1COC(c2cccs2)OC1c1cccnc1 (configuration not stated)
Kb [1]: 1000 nM
IC50 [2]: 71 nM

CC(C)(C1OCC(C/C=C\CCC(=O)O)C(c2cccnc2)O1)S(=O)(=O)c1ccccc1 (configuration not stated)
Kb [1]: 3160 nM
IC50 [2]: 40 nM

Cc1ccc(SC(C)(C)C2OCC(C/C=C\CCC(=O)O)C(c3cccnc3)O2)c([N+](=O)[O-])c1 (configuration not stated)
Kb [1]: 158 nM
IC50 [2]: 30 nM

Cc1ccc(OC(C)(C)C2OCC(C/C=C\CCC(=O)O)C(c3cccnc3)O2)c([N+](=O)[O-])c1 (stereo in doubt; 7y)
pA2 [1]: < 5
IC50 [2]: > 10000 nM

CC(C)(Sc1ccccc1C#N)C1OCC(C/C=C\CCC(=O)O)C(c2cccnc2)O1 (configuration not stated)
Kb [1]: 316 nM
IC50 [2]: 40 nM
